Active and inactive are the calls of the source. No cut-off for these calls is given here.
Columns and labels:
MCF7 [1] = experiment: Antiproliferative activity against human MCF7 cells assessed as reduction in cell growth incubated for 48 hrs by CCK8 assay; assay type: functional, cell-based; conditions: MCF7, 48 h
Procedure, shortened: (§1)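 CCK-8 viability assay. Cells seeded at 4000/well in 10% FBS medium for 24 h, then given compound diluted from DMSO stocks into 2% FBS medium at 100, 50, 25, 12.5, 6.25 and 3.125 µM (0.1% DMSO final). After 48 h, CCK-8 was added (0.5 mg/mL) for 2 h at 37 °C and OD450 read. Triplicates; IC50 fitted from mean viability.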

Ishikawa [2] = experiment: Antiproliferative activity against human Ishikawa cells assessed as reduction in cell growth incubated for 48 hrs by CCK8 assay; assay type: functional, cell-based; procedure, shortened: as §1
MDA-MB-231 = experiment: Antiproliferative activity against human MDA-MB-231 cells assessed as reduction in cell growth incubated for 48 hrs by CCK8 assay; assay type: functional, cell-based; conditions: MDA-MB-231, 48 h; procedure, shortened: as §1
[3] = Intrinsic clearance in rat; assay type: ADME
[4] = Half life in rat liver microsomes; assay type: ADME, Microsome
[5] = Half life in rat plasma; assay type: ADME, cell-free
Ishikawa [6] = experiment: Potency index, ratio of raloxifene IC50 to test compound IC50 for human Ishikawa cells assessed as reduction in cell growth incubated for 48 hrs by CCK8 assay; assay type: functional
MCF7 [7] = experiment: Potency index, ratio of raloxifene IC50 to test compound IC50 for human MCF7 cells assessed as reduction in cell growth incubated for 48 hrs by CCK8 assay; assay type: functional
[8] = target: T1, Estrogen receptor (Homo sapiens) (UniProt P03372); experiment: Covalent antagonist activity at ERalpha in human MCF7 cells assessed as decrease in estradiol-induced GREB1 mRNA expression level at 0.25 to 10 uM measured after 24 hrs by RT-PCR analysis; assay type: cell-based; conditions: filed as antagonist, dose 0.25-10 µM
T1 sequence (whole entry): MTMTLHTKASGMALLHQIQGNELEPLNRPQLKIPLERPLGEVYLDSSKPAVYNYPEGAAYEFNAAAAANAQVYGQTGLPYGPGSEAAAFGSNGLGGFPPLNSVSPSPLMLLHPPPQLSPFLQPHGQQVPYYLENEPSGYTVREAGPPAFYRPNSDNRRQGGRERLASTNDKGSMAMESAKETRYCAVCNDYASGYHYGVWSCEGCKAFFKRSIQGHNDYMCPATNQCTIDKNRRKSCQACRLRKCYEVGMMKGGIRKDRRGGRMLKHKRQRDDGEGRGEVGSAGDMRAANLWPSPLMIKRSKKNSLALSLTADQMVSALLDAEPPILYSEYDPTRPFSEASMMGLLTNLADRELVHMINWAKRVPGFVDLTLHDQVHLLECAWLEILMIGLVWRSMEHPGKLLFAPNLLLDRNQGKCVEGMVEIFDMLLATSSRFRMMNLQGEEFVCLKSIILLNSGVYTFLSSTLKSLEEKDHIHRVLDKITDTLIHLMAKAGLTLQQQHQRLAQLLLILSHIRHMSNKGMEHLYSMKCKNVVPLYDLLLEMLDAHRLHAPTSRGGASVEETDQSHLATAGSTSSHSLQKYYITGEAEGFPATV
Procedure, shortened: (§2)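 MCF-7 cells stimulated with estradiol, then co-incubated 24 h with compound at 0.25, 0.5, 1 and 10 µM. RNA was reverse-transcribed and GREB1 or TFF1 measured by SYBR Green qPCR: 95 °C 10 min, then 40 cycles of 95 °C 5 s, 60 °C 60 s, 95 °C 15 s. Normalised to GAPDH, ΔΔCT method.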

[9] = target: T1, Estrogen receptor (Homo sapiens); experiment: Covalent antagonist activity at ERalpha receptor in human ishikawa cells assessed as suppression of E2-stimulated PGR expression at 0.25 to 10 uM measured after 3 days by RT-PCR analysis; assay type: cell-based; conditions: filed as antagonist, dose 0.25-10 µM, time 3.0 day
Procedure, shortened: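 Ishikawa cells stimulated with E2 and exposed 3 days to compound at 0.25, 0.5, 1 and 10 µM. PGR mRNA quantified by SYBR Green real-time PCR, normalised to GAPDH, ΔΔCT method.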

[10] = target: T1, Estrogen receptor (Homo sapiens); experiment: Covalent antagonist activity at ERalpha in human MCF7 cells assessed as decrease in estradiol-induced TFF1 mRNA expression level at 0.25 to 10 uM measured after 24 hrs by RT-PCR analysis; assay type: cell-based; conditions: filed as antagonist, dose 0.25-10 µM; procedure, shortened: as §2
MCF7 [11] = experiment: Downregulation of ERalpha expression in human MCF7 cells at 0.5 uM incubated for 24 hrs by Western blot assay; assay type: functional, cell-based
Procedure, shortened: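 MCF-7 cells were kept in phenol red-free DMEM/F12 with 10% serum for 72 h before plating, then treated at 125, 250 and 500 nM for 24 h. Cells were lysed in RIPA buffer, protein was measured by BCA, and equal amounts were run on 10% SDS-PAGE and transferred to PVDF. ERα band intensity was normalized to GAPDH in each repeat.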

| SMILES | IC50 (MCF7 [1]) [µM] | IC50 (Ishikawa [2]) [µM] | IC50 (MDA-MB-231) [µM] | also measured |
| --- | --- | --- | --- | --- |
| CN(C)C(=O)/C=C/CN1CC(Oc2ccc(Oc3c(-c4ccc(F)cc4)sc4cc(O)ccc34)cc2)C1 | 22.3 | 11.2 | > 50 |  |
| O=C(c1ccc(F)cc1)C1CCN(CCn2c(=O)[nH]c3ccccc3c2=O)CC1 [KETANSERIN] |  |  |  | CLint scaled [3]: 132 mL/min/kg; half-life [4]: 18.8 min |
| C=C(C)C(=O)NCCOc1ccc(Oc2c(-c3ccc(F)cc3)sc3cc(O)ccc23)cc1 | > 25 | > 25 | > 50 |  |
| C/C=C/C(=O)NCCOc1ccc(Oc2c(-c3ccc(F)cc3)sc3cc(O)ccc23)cc1 | 21.7 | 12.4 | > 50 |  |
| C=CC(=O)NCCOc1ccc(Oc2c(-c3ccc(F)cc3)sc3cc(O)ccc23)cc1 | 23 | > 25 | > 50 |  |
| CC(Cc1cccc(C(F)(F)F)c1)NCCOC(=O)c1ccccc1 (configuration not stated) [BENFLUOREX] |  |  |  | half-life [5]: 28.3 min |
| O=C(/C=C/CN1CC(Oc2ccc(Oc3c(-c4ccc(F)cc4)sc4cc(O)ccc34)cc2)C1)N1CCC1 | > 25 | 5.45 | > 50 |  |
| O=C(/C=C/CN1CC(Oc2ccc(Oc3c(-c4ccc(F)cc4)sc4cc(O)ccc34)cc2)C1)N1CCOCC1 | 8.9 | 9.84 | > 50 | Ratio IC50 (Ishikawa [6]): 1.26; Ratio IC50 (MCF7 [7]): 2 |
| C/C=C/C(=O)N1CC(Oc2ccc(Oc3c(-c4ccc(F)cc4)sc4cc(O)ccc34)cc2)C1 | 28 | 9.4 | > 50 |  |
| O=C(/C=C/CN1CC(Oc2ccc(Oc3c(-c4ccc(F)cc4)sc4cc(O)ccc34)cc2)C1)N1CCCC1 | 8.45 | 9.15 | > 50 | Ratio IC50 (Ishikawa [6]): 1.35; Ratio IC50 (MCF7 [7]): 2 |
| C=CC(=O)N1CC(Oc2ccc(Oc3c(-c4ccc(F)cc4)sc4cc(O)ccc34)cc2)C1 | 23.5 | 12.3 | > 50 |  |
| C=C(C)C(=O)N1CC(Oc2ccc(Oc3c(-c4ccc(F)cc4)sc4cc(O)ccc34)cc2)C1 | > 25 | 14.2 | > 50 |  |
| O=C(/C=C/CNCCOc1ccc(Oc2c(-c3ccc(F)cc3)sc3cc(O)ccc23)cc1)N1CCOCC1 | 8.24 | 18.6 | > 50 |  |
| O=C(/C=C/CNCCOc1ccc(Oc2c(-c3ccc(F)cc3)sc3cc(O)ccc23)cc1)N1CCCCC1 | 16.4 | 8.43 | > 50 |  |
| CNC(=O)/C=C/CNCCOc1ccc(Oc2c(-c3ccc(F)cc3)sc3cc(O)ccc23)cc1 | 16.1 | 15.5 | > 50 |  |
| O=C(CCCNCCOc1ccc(Oc2c(-c3ccc(F)cc3)sc3cc(O)ccc23)cc1)N1CCC1 | > 25 | > 25 | > 50 | inhibition [8]: Active; inhibition [9]: Active; inhibition [10]: Active |
| CNC(=O)/C=C/CN1CC(Oc2ccc(Oc3c(-c4ccc(F)cc4)sc4cc(O)ccc34)cc2)C1 | > 25 | > 25 | > 50 |  |
| CC/C(=C(\c1ccccc1)c1ccc(OCCN(C)C)cc1)c1ccccc1 [TAMOXIFEN] |  | 16.8 | > 50 |  |
| C[C@]12CC[C@@H]3c4ccc(O)cc4C[C@@H](CCCCCCCCC[S+]([O-])CCCC(F)(F)C(F)(F)F)[C@H]3[C@@H]1CC[C@@H]2O (some centres not stated) |  |  |  | inhibition (MCF7 [11]): inactive |
| O=C(/C=C/CNCCOc1ccc(Oc2c(-c3ccc(F)cc3)sc3cc(O)ccc23)cc1)N1CCCC1 | 7.61 | 11.2 | > 50 |  |
| O=C(c1ccc(OCCN2CCCCC2)cc1)c1c(-c2ccc(O)cc2)sc2cc(O)ccc12 [RALOXIFENE] | 19.9 | 12.4 | > 50 |  |
| CN(C)C(=O)/C=C/CNCCOc1ccc(Oc2c(-c3ccc(F)cc3)sc3cc(O)ccc23)cc1 | 13.8 | 11.9 | > 50 |  |
